A selection: hits, their analogues and other compounds. The true share with any hit is near 2.5%.
PglD inh = inhibitors of Campylobacter jejuni PglD acetyltransferase. purified PglD enzyme, DTNB colorimetric CoA detection. inhibition, % at 12.5 µM. 360,000 compounds, 0.098% hits; in the data active = inhibition above about 16%, passing the limit was not always enough; inconclusive = no clear call, values can overlap the other calls
ERAP1 inh = inhibitors of human ERAP1 aminopeptidase | recombinant ERAP1, Leu-AMC fluorescence, 60 min | inhibition, % at 10.7 µM | 340,000 compounds, 0.15% hits | AID 652197;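 active = mean replicate inhibition of at least 30%, or all replicates individually reaching that 30% level; inactive = mean below 30% and not every replicate reaching it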
SIRT5 block = inhibitors of human sirtuin-5 desuccinylase; 330,000 compounds, 1.1% hits; inhibition, % at 15 µM; Purified SirT5, succinyl-peptide AMC, trypsin-coupled fluorescence; AID 652115; in the data active = inhibition above about 15%; inconclusive = no clear call, values can overlap the other calls
E-sel inducer = induces E-selectin expression in human endothelial cells; HUVEC E-selectin immunofluorescence imaging; normalized: neutral wells 0, TNF-alpha wells 100; 260,000 compounds, 0.37% hits; P16581; activation, % at 7.58 µM;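 active = mean E-selectin-positive cell signal at least 10% of the positive control, reached in at least 60% of replicates, without over 20% cell loss; inconclusive = no rule given, readout overlaps actives, possibly toxicity-flagged; inactive = the rest, including those meeting only one limit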
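Assay system: HUVEC, human umbilical vein endothelial cells / Amount: 3,000 HUVEC/well / Controls: TNF-alpha positive control, DMSO neutral control / Compound dosing: single concentration / Medium: EGM-2 over gelatin coat / Evaluation: percent E-selectin-positive cells / Signal: immunofluorescence imaging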
DENV2 CPE = DENV2-induced cell death inhibition; DENV2-infected cells, cytopathic effect rescue, plate reader; AID 651640; CPE inhibition, % at 9.99 µM; 350,000 compounds, 1.7% hits; in the data active = CPE inhibition above about 20%, passing the limit was not always enough; inconclusive = no clear call, values can overlap the other calls; tested in BHK-21 cells
Large screens that a line does not name were inactive.

C[C@@H]1CCCCO[C@H](CN(C)Cc2ccc(C(F)(F)F)cc2)[C@@H](C)CN([C@@H](C)CO)C(=O)c2cc(NS(=O)(=O)c3cccs3)ccc2O1	SIRT5 block 17, DENV2 CPE inconclusive
O=C(OCC(=O)N1CCOCC1)c1cc(=O)[nH]c2ccccc12	DENV2 CPE 28
Cc1cc(C(=O)Nc2cccc3c2O[C@H](CN(C)C(=O)Nc2ccc(C(F)(F)F)cc2)[C@@H](C)CN([C@H](C)CO)C3=O)n(C)n1	DENV2 CPE 38.3
C[C@@H]1CCCCO[C@@H](CN(C)Cc2ccc(C(=O)O)cc2)[C@@H](C)CN([C@@H](C)CO)C(=O)c2cc(NC(=O)NC3CCCCC3)ccc2O1	none
C[C@@H]1CCCCO[C@H](CN(C)C(=O)Cc2ccccc2)[C@@H](C)CN([C@H](C)CO)C(=O)c2cc(NS(=O)(=O)c3ccc(Cl)cc3)ccc2O1	DENV2 CPE 53.5
COc1ccc(CN(C)C[C@H]2Oc3ccc(NS(=O)(=O)c4cn(C)cn4)cc3CC(=O)N([C@H](C)CO)C[C@H]2C)cc1	E-sel inducer inconclusive
CC(C)NC(=O)Nc1ccc2c(c1)C(=O)N(C)[C@@H]1CC[C@@H](CC(=O)NCC3CCCCC3)O[C@@H]1CO2	DENV2 CPE inconclusive
Cc1noc(C)c1S(=O)(=O)Nc1ccc2c(c1)C(=O)N([C@H](C)CO)C[C@H](C)[C@H](CN(C)Cc1ccc(C(=O)O)cc1)OCCCC[C@@H](C)O2	DENV2 CPE 50
C[C@@H]1CN([C@@H](C)CO)C(=O)c2cc(NC(=O)Nc3cccc4ccccc34)ccc2O[C@@H]1CN(C)Cc1ccc2c(c1)OCO2	none (no result: E-sel inducer)
O=C(N[C@@H]1C=C[C@@H](CC(=O)N2CCCCC2)O[C@@H]1CO)c1ccc2c(c1)OCO2	none
CCOCCCn1c(=N)c(S(=O)(=O)c2ccccc2)cc2c(=O)n3cc(C)ccc3nc21	none (no result: E-sel inducer)
Cc1cn(CC(=O)NCCCn2ccnc2)c(=O)[nH]c1=O	SIRT5 block 15 (no result: ERAP1 inh)
COC(=O)CSCc1nc2ccccc2[nH]c1=O	none
CN1C(=O)c2cc(NC(=O)c3cccc(F)c3)ccc2OC[C@H]2O[C@@H](CC(=O)N3CCc4ccccc4C3)CC[C@H]21	DENV2 CPE 31
CC1CCCC(NC(=O)C2N(CCCN3CCCC3)C(=O)C3C(C(=O)Nc4ccc(Cl)cc4)C4C=CC32O4)C1C (stereo unspecified)	none
O=C(C1CCC1)N1CC[C@@H]2[C@H](CO)Nc3ccc(C#Cc4ccc(F)cc4)cc3[C@@H]21	E-sel inducer 34.4 (no result: PglD inh)
COc1ccc(S(=O)(=O)N(C)C[C@@H]2Oc3ncc(-c4ccncc4)cc3C(=O)N([C@@H](C)CO)C[C@@H]2C)cc1	DENV2 CPE 51
Cc1ccc(S(=O)(=O)N(C)C[C@H]2Oc3ccc(NC(=O)CCC(F)(F)F)cc3C(=O)N([C@H](C)CO)C[C@H]2C)cc1	none (no result: ERAP1 inh)
C[C@@H](NC(=O)C[C@H]1C[C@@H]2c3cc(NS(=O)(=O)c4ccc(F)cc4)ccc3O[C@@H]2[C@@H](CO)O1)c1ccccc1	none
CCC(=O)N(C)C[C@@H]1Oc2ncc(-c3ccc(C#N)cc3)cc2C(=O)N([C@H](C)CO)C[C@@H]1C	DENV2 CPE 70
CC/C=C\C/C=C\C/C=C\CCCCCCCC(=O)O	SIRT5 block 17
COc1ccc(O)c(/C=N/NC(=O)CCC(=O)Nc2ccc(C)cc2)c1	none
CC1(c2nnnn2Cc2ccccc2)CCC(=O)N1Cc1cccnc1 (stereo unspecified)	none (no result: PglD inh, SIRT5 block)
C[C@@H]1CN([C@H](C)CO)C(=O)c2cc(NC(=O)Nc3ccc4c(c3)OCO4)ccc2O[C@@H]1CN(C)Cc1ccc(-c2ccccc2)cc1	none
COC(=O)[C@@H]1[C@@H](CO)[C@@H]2Cn3c(ccc(-c4ccccc4)c3=O)[C@@H]2N1CC1CCCCC1	DENV2 CPE 33 (no result: ERAP1 inh, SIRT5 block)
COc1ccc(NC(=O)C2CCC2)cc1S(=O)(=O)Nc1cc(C)ccc1Br	none (no result: SIRT5 block, E-sel inducer)
C[C@H]1CN([C@@H](C)CO)C(=O)c2cccc(NC(=O)Nc3ccc(F)cc3)c2O[C@@H]1CN(C)C(=O)Nc1ccc(C(F)(F)F)cc1	DENV2 CPE 57.1
CC(C)CC#Cc1ccc2c(c1)O[C@H](CN(C)C(=O)CC1CC1)[C@H](C)CN([C@@H](C)CO)S2(=O)=O	SIRT5 block 18
CC(C)NC(=O)Nc1ccc2c(c1)C(=O)N([C@@H](C)CO)C[C@H](C)[C@H](CN(C)Cc1ccc(-c3ccccc3)cc1)O2	none
COc1ccc(NC(=O)N[C@@H]2CC[C@@H](CCn3cc(-c4ccccc4)nn3)O[C@@H]2CO)cc1	none
C[C@@H]1CN([C@@H](C)CO)S(=O)(=O)c2ccc(C#Cc3ccccc3)cc2O[C@H]1CN(C)S(=O)(=O)c1cn(C)cn1	none
C[C@H]1CN([C@@H](C)CO)S(=O)(=O)c2ccc(C#CC3CCCCC3)cc2O[C@@H]1CN(C)Cc1cccnc1	SIRT5 block 18 (no result: E-sel inducer)
CC[n+]1c(C)sc2c(C)cc(C)cc21	none (no result: E-sel inducer, DENV2 CPE)
C/C(=N\NC(N)=O)c1ccc(-n2ccnc2)cc1	SIRT5 block 21.8
CC1(C)CC(=O)c2sc(NC(=O)C3CC3)nc2C1	none
COc1ccc(S(=O)(=O)N2CCOCC2)cc1NC(=O)c1cccc2c(=O)c(C)c(-c3ccccc3)oc12	SIRT5 block 26.7
C[C@@H]1CCCCO[C@@H](CN(C)C(=O)Nc2ccc(F)cc2)[C@H](C)CN([C@H](C)CO)C(=O)c2cc(NC(=O)Nc3ccc(F)cc3)ccc2O1	DENV2 CPE 64.7 (no result: E-sel inducer)

Assay outcomes deposited in PubChem by Broad Institute.
